Compound activity: PubChem, several laboratories
This is a sample that favours compounds with a hit; in the whole collection about 12% have one here.
Rad51 HR inh = human RAD51 strand exchange inhibitors, primary screen, biochemical, fluorescence | hRad51 DNA strand exchange, fluorescence dequenching | inhibition, % at 10 µM | hit rate 0.085% among 200,000 | AID 1385, 2008;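 active = inhibition above 40% at the single screening dose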;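 note: 0% = DMSO control wells and 100% = blanks with heterologous ssDNA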
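Test system: preformed human Rad51 ssDNA filaments. Compound dosing: single dose, 10 µM final compound. Incubation: filaments 15 min 37 °C, then compound 30 min. Technique: FRET fluorescence dequenching, excitation 485 nm, emission 520 nm. Read-out basis: percent inhibition from fluorescence, normalised to plate control and blank means. Benchmarks: plate controls and plate blanks.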
Wee1 degr inh = Wee1 degradation inhibitors, primary screen, cell-based, HeLa, Wee1K328M-luciferase, luminescence | reporter increase, % at 5 µM | hit rate 1.2% among 220,000 | HeLa Luc-Wee1K328M stability; 100% = proteasome inhibitor MG132 effect;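 active = activation above the mean of all tested compounds plus 3 SD, set per screening run, cut at about 8.8% in these data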;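 note: cells exposed to compound for 20 h before luminescence read; 0% = DMSO alone and 100% = MG132 at 30 µM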
Target sequence (P30291 whole entry K328M): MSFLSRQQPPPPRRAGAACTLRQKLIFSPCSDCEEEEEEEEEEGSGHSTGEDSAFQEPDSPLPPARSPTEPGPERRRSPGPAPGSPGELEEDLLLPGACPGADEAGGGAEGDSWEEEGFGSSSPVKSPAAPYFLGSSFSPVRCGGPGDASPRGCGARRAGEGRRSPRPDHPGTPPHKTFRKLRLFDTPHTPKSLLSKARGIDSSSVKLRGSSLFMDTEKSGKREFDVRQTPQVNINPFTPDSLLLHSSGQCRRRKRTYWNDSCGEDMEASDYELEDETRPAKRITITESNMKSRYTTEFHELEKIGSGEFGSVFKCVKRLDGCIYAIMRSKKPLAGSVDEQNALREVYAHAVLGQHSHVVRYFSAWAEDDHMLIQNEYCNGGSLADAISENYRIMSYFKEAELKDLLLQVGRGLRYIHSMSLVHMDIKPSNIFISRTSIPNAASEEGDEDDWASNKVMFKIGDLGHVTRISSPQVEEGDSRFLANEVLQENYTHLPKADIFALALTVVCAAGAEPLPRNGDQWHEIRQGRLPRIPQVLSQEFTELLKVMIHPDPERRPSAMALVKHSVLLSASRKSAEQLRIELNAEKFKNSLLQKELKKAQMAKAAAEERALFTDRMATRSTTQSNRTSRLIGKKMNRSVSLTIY
PKD1 inh = inhibitors of human PKD1 kinase, biochemical, fluorescence polarization | PKD1 kinase fluorescence polarization assay | hit rate 0.056% among 200,000 | AID 797, 2007 | inhibition, % (no concentration beside the values) | Serine/threonine-protein kinase D1 (Homo sapiens), Q15139
CHOP inhibitor = inhibitors of CHOP promoter induction, primary screen, cell-based, unfolded protein response, luciferase reporter. CHO-K1 CHOP-promoter luciferase, tunicamycin-induced, 15-18 h. inhibition, % at 10 µM. hit rate 3.8% among 220,000. AID 2732, 2010;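 active = compounds that reduced the stress-induced luciferase reporter signal by more than about 70% of percent inhibition, limit read from the data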;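 note: 0% = tunicamycin plus vehicle and 100% = wells without tunicamycin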
Arbovirus anti = antivirals against arbovirus infection, primary screen, cell-based, full library, 10K replicate subset; arbovirus infection cell-based antiviral screen; inhibition, % at 10 µM; hit rate 0.37% among 200,000; in the data active = inhibition above about 30%
Lmaj promast = Leishmania major promastigote growth inhibition, primary screen. hit rate 9% among 200,000. inhibition, % at 10 µM. Leishmania major promastigotes, resazurin fluorescence viability;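 note: promastigotes grown with compound for 44 hours at 28 °C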
CHOP confirm = retest of CHOP induction inhibitors, confirmation, cell-based. shares compounds with CHOP inhibitor. CHO-CHOP promoter luciferase reporter, tunicamycin-induced, luminescence. inhibition, % at 10 µM. hit rate 45% among 2,100. AID 504437, 2011;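 active = mean of three repeat readings of reporter signal inhibition above a set limit, cut at about 70% in these data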;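 note: 0% = tunicamycin plus vehicle and 100% = wells lacking tunicamycin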
Numbers without * were called inactive; i = inactive; . = no result shown; ! = a repeat was not active. Cut-off read from the data, not from the text of the source, unless noted: active = inhibition above about 50%; inactive = the rest.

SMILES	Rad51 HR inh	Wee1 degr inh	PKD1 inh	CHOP inhibitor	Arbovirus anti	Lmaj promast	CHOP confirm
Cc1cccc(OP(=O)(Nc2ccc(F)cc2)Oc2cccc(C)c2)c1	.	2	-8	-11	-11	28	.
CN1CCN(Cc2nc3ccccc3c(=O)[nH]2)CC1	1	-1	4	-7	4	-1	.
Cc1ccc(/C=C2\C(=O)NC(=O)N(Cc3ccccc3Cl)C2=O)o1	-4	-1	4	105*	7	16	-28
O=C1NC(=O)N(c2ccc3c(c2)OCO3)C(=O)/C1=C/c1cccs1	-1	-4	5	106*	16	-9	-17
CCCCCCCn1c(=O)c(C(=O)Nc2cnccn2)c(O)c2ccccc21	.	-3	.	98*	.	.	116*
CCNc1cc(N2CCN(C)CC2)ccc1[N+](=O)[O-]	-6	4	-6	12	-8	8	.
Cc1ccc(N2C(=O)NC(=O)/C(=C\C=C\c3ccco3)C2=O)cc1C	-51	-2	-4	110*	-1	100*	104*
Cc1ccc(/C=C2\C(=O)NC(=O)N(CCc3ccc(F)cc3)C2=O)o1	9	0	-4	105*	-3	-6	-20
CN(C)c1ccc(/C=C2/C(=O)NC(=O)N(CCc3ccc(F)cc3)C2=O)cc1	-3	-3	-5	55	2	0	.
C=C1C(=O)O[C@@H]2C[C@@H](C)[C@@H]3C4OC4C(=O)[C@@]3(C)[C@@H](O)[C@H]12 (some centres undefined)	-12	.	.	107*	.	.	110*
O=C1NC(=O)C(=Cc2cn(CCOc3ccc4c(c3)OCO4)c3ccccc23)C(=O)N1	-50	0	6	99*	-7	1	-13
CCOC(=O)C1(c2ccccc2)CCN(CC(=O)Nc2ccc(C)cc2)CC1	-9	0	-7	31	0	9	.
NC(N)=NOCC[C@H](N)C(=O)O	.	.	.	-22	.	.	.
CCCC(C)C1(CC)C(=O)NC(=O)N=C1N (centres undefined)	.	5	9	-10	-13	-5	.
CC(=O)OCC1=C(C(=O)[O-])N2C(=O)[C@@H](NC(=O)CCC[C@@H](N)C(=O)[O-])[C@H]2SC1.[Zn+2]	.	.	.	-15	.	.	.
O=C1NCN(c2ccccc2)C12CCNCC2	-15	-1	-8	101*	2	10	10
O=C(CN1CCCCC1)c1ccc(F)cc1	-9	0	.	5	.	.	.
CN1C(=O)NC(=O)/C(=C\C=C\c2ccccc2[N+](=O)[O-])C1=O	-3	-1	1	99*	4	42	-27
C/C(=N\N1CCCCCC1)c1c(O)n(-c2ccccc2C)c(=O)[nH]c1=O	.	3	.	7	.	.	.
Cc1ccc2c(c1)CC1(CN2C)C(=O)NC(=O)N(CCC2=CCCCC2)C1=O (centres undefined)	13	0	-13	107*	0	5	25
O=c1[nH]c(O)c(/C=C2/C=CC(c3cc(Cl)ccc3Cl)=N2)c(=O)[nH]1	i	-3	.	103*	.	.	46
O=C1NC(=O)N(Cc2ccco2)C(=O)/C1=C/C=C/c1ccco1	-27	-1	.	108*	.	.	140*
CNc1ccc2oc(C[C@H]3O[C@@]4(CC[C@H]3C)O[C@H]([C@H](C)C(=O)c3ccc[nH]3)[C@H](C)C[C@H]4C)nc2c1C(=O)O	-6	.	.	106*!	.	.	129*
CC(=O)c1ccc2c(c1)C1C(Cl)C(Sc3ccccc3[N+](=O)[O-])CC1C(c1ccccc1)N2 (centres undefined)	-4	-4	0	30	-14	19	.
CC(C)OCCCNC(=O)c1c(N)n(Cc2cccs2)c2nc3ccccc3nc12	-10	0	3	105*	-8	18	58
CCOc1cc(C2C(C#N)=C(N)Oc3c2c(=O)oc2ccccc32)ccc1OC(=O)c1cccs1 (centres undefined)	-1	-4	-11	18	0	-8	.
